Columns and labels:
Rattus norvegicus [1] = experiment: Ratio of distribution of radioactivity in rat brain region pons and cerebellum 60 min after intravenous administration of iodine labeled compound in presence of reboxetine blocker in study 2; type: ADME, organism-based; details: in vivo, 1 h
Rattus norvegicus [2] = experiment: Distribution of radioactivity in rat brain region hypothalamus 60 min after intravenous administration of iodine labeled compound in presence of RTI-113 blocker in study 1; type: ADME, organism-based; details: in vivo, 1 h
Summary of the method: (§1)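 Male Sprague–Dawley rats (250–300 g), ketamine-anesthetized. Blocker (2 mg/kg) or none was given iv 15 min before tail-vein radioligand (10 µCi in 0.2 mL 10% EtOH/saline). Rats were killed at 60 min with im pentobarbital. Brain regions were dissected, weighed and gamma-counted. % dose/g was taken from decay-corrected, background-subtracted counts versus the injected dose.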

Rattus norvegicus [3] = experiment: Distribution of radioactivity in rat brain region prefrontal cortex 60 min after intravenous administration of iodine labeled compound in absence of blocker in study 1; type: ADME, organism-based; details: in vivo, 1 h; summary of the method: as §1
Rattus norvegicus [4] = experiment: Distribution of radioactivity in rat brain region pons 60 min after intravenous administration of iodine labeled compound in presence of RTI-113 blocker in study 1; type: ADME, organism-based; details: in vivo, 1 h; summary of the method: as §1
Rattus norvegicus [5] = experiment: Distribution of radioactivity in rat brain region frontal cortex 60 min after intravenous administration of iodine labeled compound in absence of blocker in study 2; type: ADME, organism-based; details: in vivo, 1 h; summary of the method: as §1
Rattus norvegicus [6] = experiment: Ratio of distribution of radioactivity in rat brain region pons and cerebellum 60 min after intravenous administration of iodine labeled compound in presence of fluvoxamine blocker in study 1; type: ADME, organism-based; details: in vivo, 1 h
Rattus norvegicus [7] = experiment: Distribution of radioactivity in rat testis 120 min after intravenous administration of iodine labeled compound; type: ADME, organism-based; details: in vivo, 2 h
Summary of the method: (§2)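 Tail-vein injection of [123I]ZIENT (10 μCi in 0.2 mL 10% EtOH/0.9% NaCl, then 0.4 mL saline flush) into ketamine-anaesthetised male Sprague–Dawley rats (225–300 g). Animals were killed by cardiac excision at set times. Organs were excised, rinsed, blotted, weighed and gamma-counted. % dose/g was calculated against diluted aliquots of injectate. Mean ± SE, n=4–5.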

Rattus norvegicus [8] = experiment: Ratio of distribution of radioactivity in rat brain region hypothalamus and cerebellum 60 min after intravenous administration of iodine labeled compound in presence of reboxetine blocker in study 2; type: ADME, organism-based; details: in vivo, 1 h
Rattus norvegicus [9] = experiment: Distribution of radioactivity in rat brain region frontal cortex 60 min after intravenous administration of iodine labeled compound in presence of RTI-113 blocker in study 1; type: ADME, organism-based; details: in vivo, 1 h; summary of the method: as §1
Rattus norvegicus [10] = experiment: Distribution of radioactivity in rat brain region hypothalamus 60 min after intravenous administration of iodine labeled compound in absence of blocker in study 2; type: ADME, organism-based; details: in vivo, 1 h; summary of the method: as §1
[11] = molecular target: Sodium-dependent noradrenaline transporter (Homo sapiens, UniProt P23975); experiment: In vitro competitive binding versus [3H]- […] in murine kidney cells transfected with cDNA for human norepinephrine transporter (NET); type: cell-based
Sequence of Sodium-dependent noradrenaline transporter (P23975 whole entry): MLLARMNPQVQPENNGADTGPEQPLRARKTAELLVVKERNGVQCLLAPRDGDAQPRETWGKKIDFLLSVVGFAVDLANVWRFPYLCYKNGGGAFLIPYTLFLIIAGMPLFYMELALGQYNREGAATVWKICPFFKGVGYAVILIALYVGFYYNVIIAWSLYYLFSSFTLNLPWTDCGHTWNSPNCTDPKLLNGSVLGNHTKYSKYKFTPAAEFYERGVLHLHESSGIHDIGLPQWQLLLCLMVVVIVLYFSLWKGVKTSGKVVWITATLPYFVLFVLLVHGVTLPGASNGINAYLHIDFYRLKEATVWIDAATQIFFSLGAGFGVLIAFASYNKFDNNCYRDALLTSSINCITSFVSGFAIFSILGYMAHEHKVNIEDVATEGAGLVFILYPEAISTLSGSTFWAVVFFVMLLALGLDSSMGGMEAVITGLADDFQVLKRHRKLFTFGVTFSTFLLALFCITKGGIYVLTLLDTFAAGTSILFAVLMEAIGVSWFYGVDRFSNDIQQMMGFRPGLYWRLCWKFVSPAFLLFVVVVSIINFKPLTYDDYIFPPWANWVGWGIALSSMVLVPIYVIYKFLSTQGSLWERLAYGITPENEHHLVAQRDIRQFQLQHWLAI

Rattus norvegicus [12] = experiment: Distribution of radioactivity in rat brain cerebellum 120 min after intravenous administration of iodine labeled compound; type: ADME, organism-based; details: in vivo, 2 h
Summary of the method: (§3)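 Male Sprague–Dawley rats (225–300 g) under ketamine received 10 µCi radioligand iv (tail vein) in 10% EtOH/saline. Hypothalamus, prefrontal cortex, striatum, pons and cerebellum were dissected, weighed and gamma-counted. % injected dose/g was taken from decay-corrected counts versus diluted dose. Mean ± SE and range, n=5 (5, 30 min) or 4 (60, 120 min).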

Rattus norvegicus [13] = experiment: Ratio of distribution of radioactivity in rat brain striatum and cerebellum 120 min after intravenous administration of iodine labeled compound; type: ADME, organism-based; details: in vivo, 2 h
Summary of the method: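 Male Sprague–Dawley rats (225–300 g), ketamine anesthesia, injected via tail vein with [123I]ZIENT (10 μCi in 0.2 mL 10% EtOH/0.9% NaCl, 0.4 mL saline flush). Killed at 5, 30, 60 or 120 min. Striatum and cerebellum dissected, weighed, γ-counted. Decay-corrected %injected dose/g taken against diluted injectate. Ratio is striatum over cerebellum. Four or five rats per time point, mean ± standard error.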

Rattus norvegicus [14] = experiment: Distribution of radioactivity in rat brain region cerebellum 60 min after intravenous administration of iodine labeled compound in presence of fluvoxamine blocker in study 1; type: ADME, organism-based; details: in vivo, 1 h; summary of the method: as §1
Rattus norvegicus [15] = experiment: Ratio of distribution of radioactivity in rat brain prefrontal cortex and cerebellum 30 min after intravenous administration of iodine labeled compound; type: ADME, organism-based; details: in vivo, 0.5 h
Summary of the method: (§4)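 Male Sprague–Dawley rats (225–300 g) under ketamine anaesthesia were given [123I]ZIENT (10 μCi) in 0.2 mL 10% EtOH/0.9% NaCl into the tail vein, with a saline flush. Hypothalamus, prefrontal cortex, striatum, pons and cerebellum were dissected and gamma-counted. % injected dose/g came from decay-corrected counts against the diluted injected dose, and region/cerebellum ratios were taken from these. Mean ± SE, n=4–5.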

Rattus norvegicus [16] = experiment: Distribution of radioactivity in rat brain 5 min after intravenous administration of iodine labeled compound; type: ADME, organism-based; details: in vivo
Rattus norvegicus [17] = experiment: Distribution of radioactivity in rat thyroid 60 min after intravenous administration of iodine labeled compound; type: ADME, organism-based, Thyroid gland; details: in vivo, 1 h; summary of the method: as §2
Rattus norvegicus [18] = experiment: Distribution of radioactivity in rat blood 60 min after intravenous administration of iodine labeled compound; type: ADME, organism-based; details: in vivo, 1 h
Summary of the method: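 Male Sprague–Dawley rats (225–300 g) under ketamine received 10 µCi radioligand in 0.2 mL 10% EtOH/0.9% NaCl via tail vein, then a saline flush. Killed by cardiac excision at set times. Organs were excised, weighed and gamma-counted. % dose/g was taken against diluted injectate. Mean ± SE and range, n=4 (5 min) or 5 (30–120 min).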

Rattus norvegicus [19] = experiment: Distribution of radioactivity in rat brain cerebellum 30 min after intravenous administration of iodine labeled compound; type: ADME, organism-based; details: in vivo, 0.5 h; summary of the method: as §3
Rattus norvegicus [20] = experiment: Ratio of distribution of radioactivity in rat brain region pons and cerebellum 60 min after intravenous administration of iodine labeled compound in absence of blocker in study 1; type: ADME, organism-based; details: in vivo, 1 h
Rattus norvegicus [21] = experiment: Distribution of radioactivity in rat brain region pons 60 min after intravenous administration of iodine labeled compound in presence of fluvoxamine blocker in study 1; type: ADME, organism-based; details: in vivo, 1 h; summary of the method: as §1
Rattus norvegicus [22] = experiment: Distribution of radioactivity in rat brain striatum 60 min after intravenous administration of iodine labeled compound; type: ADME, organism-based; details: in vivo, 1 h; summary of the method: as §4

COC(=O)[C@@H]1C2CCC(C[C@@H]1c1ccc(/C=C\I)cc1)N2 (some centres not stated)
Distribution (dose/g) (Rattus norvegicus [1]): 2.35%
Distribution (dose/g) (Rattus norvegicus [2]): 0.8%
Distribution (dose/g) (Rattus norvegicus [3]): 0.93%
Distribution (dose/g) (Rattus norvegicus [4]): 0.56%
Distribution (dose/g) (Rattus norvegicus [5]): 0.59%
Distribution (dose/g) (Rattus norvegicus [6]): 1.47%
Distribution (dose/g) (Rattus norvegicus [7]): 0.31%
Distribution (dose/g) (Rattus norvegicus [8]): 2.83%
Distribution (dose/g) (Rattus norvegicus [9]): 0.66%
Distribution (dose/g) (Rattus norvegicus [10]): 0.75%
Ki [11]: 24 nM
Distribution (dose/g) (Rattus norvegicus [12]): 0.12%
Distribution (dose/g) (Rattus norvegicus [13]): 4%
Distribution (dose/g) (Rattus norvegicus [14]): 0.17%
Distribution (dose/g) (Rattus norvegicus [15]): 2.56%
Distribution (dose/g) (Rattus norvegicus [16]): 0.83%
Distribution (dose/g) (Rattus norvegicus [17]): 0.8%
Distribution (dose/g) (Rattus norvegicus [18]): 0.37%
Distribution (dose/g) (Rattus norvegicus [19]): 0.32%
Distribution (dose/g) (Rattus norvegicus [20]): 2.58%
Distribution (dose/g) (Rattus norvegicus [21]): 0.25%
Distribution (dose/g) (Rattus norvegicus [22]): 0.68%
